Laboratory results taken from ChEMBL document CHEMBL5357040, “Synthesis and migrastatic activity of cytochalasin analogues lacking a macrocyclic moiety” (RSC Med Chem, 2024).
Calls of active or inactive are those of the source. The rule behind the calls is not given here.

Assays:
[1] = Inhibition of actin (unknown origin) polymerization at 10 uM by spectrophotometer analysis; conditions: Homo sapiens
Summary of the method: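 Pyrene-labelled actin (0.4 mg mL⁻¹) in G-buffer with compound at 10 μM or DMSO control; polymerization started with 10× actin polymerization buffer. Fluorescence (ex 360 nm, em 420 nm) followed over time until plateau.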

[2] = system: BLM; test: Migrastatic activity against human BLM cells assessed as decrease in cell migration at 10 uM incubated for 24 hrs by spheroid invasion assay; assay type: functional, cell-based
Summary of the method: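 BLM spheroids formed over 2 days, embedded singly in 1.5 mg mL⁻¹ rat-tail type I collagen (1× DMEM, 1% FBS), polymerized at 37 °C, overlaid with medium; 10 μM treatment. Imaged at 0 and 24 h; invasiveness as spheroid area increase. Three independent experiments, ≥8 spheroids each; one-way ANOVA.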

[3] = system: HT-1080; test: Inhibition of actin in human HT-1080 cells assessed as effect on actin cytoskeleton at 10 uM incubated for 2 mins by fluorescence microscopic analysis; assay type: cell-based
Summary of the method: (§1)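 HT1080 cells on glass-bottom plates stained with SPY650-FastAct; untreated cells imaged every 20 s for 15 min, then compound (10 or 50 μM) added to same well and recorded 15 min at 20 s/frame by fluorescence time-lapse; actin cytoskeleton and morphology assessed from video.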

[4] = system: HT-1080; test: Inhibition of actin in human HT-1080 cells assessed as effect on actin cytoskeleton at 10 uM incubated for 5 mins by fluorescence microscopic analysis; assay type: cell-based; summary of the method: as §1
[5] = system: HT-1080; test: Effect on cell morphology in human HT-1080 cells at 50 uM incubated for 5 mins by fluorescence microscopic analysis; assay type: functional, cell-based; summary of the method: as §1

| Structure (SMILES) | inhibition [1] | Activity [2] | inhibition [3] | inhibition [4] | Activity [5] |
| --- | --- | --- | --- | --- | --- |
| COC(=O)[C@@]12C(=O)N[C@@H](Cc3ccccc3)[C@@H]1[C@H](C)[C@@](C)(Cl)[C@H](O)[C@@H]2CCOCCc1ccccc1 | Active |  |  |  |  |
| C=C1[C@@H](C)[C@H]2[C@H](Cc3ccccc3)NC(=O)[C@]23OC(=O)/C=C/[C@H](O)CCC[C@@H](C)C/C=C/[C@H]3[C@@H]1O |  | inactive | Active |  |  |
| C=C1[C@@H](C)[C@H]2[C@H](Cc3ccccc3)NC(=O)[C@@]2(C(=O)OC)[C@@H](CCOCCc2ccccc2)[C@@H]1O | Active | Active | inactive | Active | Active |
| COC(=O)[C@@]12C(=O)N[C@@H](Cc3ccccc3)[C@@H]1[C@H](C)C(C)=C[C@@H]2CCCOCc1ccccc1 | Active | Active |  |  |  |
| CC1=C[C@H](CCOCCc2ccccc2)[C@]2(CO)C(=O)N[C@@H](Cc3ccccc3)[C@@H]2[C@@H]1C | Active | Active |  |  |  |
| C=C1[C@@H](C)[C@H]2[C@H](Cc3ccccc3)NC(=O)[C@]23[C@H](OC(C)=O)/C=C/[C@@](C)(O)C(=O)[C@@H](C)C/C=C/[C@H]3[C@@H]1O |  | inactive | Active |  |  |
